The list is not random: actives were taken first. Their share in the collection is about 1.8%.
CXCR6 inh: CXCR6 (human) receptor inhibition; AID 602244; CHO-K1 PathHunter CXCR6 beta-arrestin, luminescence; 360,000 compounds, 0.36% hits; inhibition, % at 20 µM; in the data active means inhibition above about 34%, passing the limit was not always enough;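 further: antagonist mode with CXCL16 agonist at 10 nM final; 0% = 10 nM CXCL16 with DMSO and 100% = unstimulated wells without agonist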
EBI2 antag: blocks human EBI2 receptor beta-arrestin signaling. P32249. EBI2 beta-arrestin recruitment, luminescence, 7a,25-OHC stimulated. inhibition, % at 5 µM. 360,000 compounds, 0.81% hits. AID 651636; in the data active means inhibition above about 38%;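 further: enzyme fragment complementation signal reports receptor beta-arrestin coupling in cells; 0% = agonist plus DMSO wells and 100% = wells without agonist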
CCR6 antagonist: CCR6 (human) receptor antagonism. CHO-K1 CCR6 PathHunter beta-arrestin, luminescence, CCL20-stimulated. inhibition, % at 20 µM. 340,000 compounds, 0.49% hits;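 active means compounds whose inhibition of the agonist-driven luminescence signal at 20 µM reaches about 50%, limit read from the data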;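 further: cells stimulated with CCL20 at 14 nM final; plate controls were DMSO with CCL20 for no effect and DMSO without agonist for full effect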
B2AR ag: agonists of human beta-2 adrenergic receptor inducing internalization. Am2.2-beta2AR cells, FAP receptor internalization, flow cytometry. response, % (test concentration not listed). 340,000 compounds, 0.43% hits. AID 504454;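 active means response above a set limit, near 3 SD of response in nonfluorescent compounds, cut at about 42% in these data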
Target sequence (P07550 whole entry, looked up): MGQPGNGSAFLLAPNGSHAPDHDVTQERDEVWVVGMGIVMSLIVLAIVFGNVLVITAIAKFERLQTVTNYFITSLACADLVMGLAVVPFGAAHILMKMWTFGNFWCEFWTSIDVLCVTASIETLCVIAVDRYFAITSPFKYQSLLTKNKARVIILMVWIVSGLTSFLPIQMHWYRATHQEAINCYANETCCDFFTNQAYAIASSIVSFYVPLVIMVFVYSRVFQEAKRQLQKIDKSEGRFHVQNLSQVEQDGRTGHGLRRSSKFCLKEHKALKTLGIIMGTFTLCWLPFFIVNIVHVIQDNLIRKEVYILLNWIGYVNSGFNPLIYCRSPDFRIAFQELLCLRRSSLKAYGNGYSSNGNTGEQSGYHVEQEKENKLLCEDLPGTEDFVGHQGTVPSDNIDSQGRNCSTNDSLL
APJ antagonist: APJ receptor antagonism; P35414; CHO-K1 APJ beta-arrestin complementation, luminescence; inhibition, % at 20 µM; 330,000 compounds, 0.32% hits; AID 2521;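 active means inhibition above about 40% at 20 µM, limit read from the data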;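 further: cells challenged with 10 nM apelin-13 agonist together with compound; plate controls were apelin-13 plus DMSO wells for no effect and DMSO wells lacking apelin-13 for full effect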
APJ ag: activates the human apelin receptor APJ; 330,000 compounds, 0.11% hits; P35414; CHO-K1 APJ PathHunter beta-arrestin, luminescence; 0% DMSO wells, 100% apelin; activation, % at 20 µM;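 active means activation more than six SD over the plate average, tested at 20 µM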;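 further: 0% = DMSO alone and 100% = apelin-13 at 10 nM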
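Assay system – PathHunter CHO-K1 APJ (AGTRL-1) beta-arrestin reporter cells · Compound – one dose, 20 µM compound, 1% DMSO · Timing – compound 90 min 25 °C, reagent 1 h · Measured by – luminescence from split beta-galactosidase complementation, Galacton Star/Emerald II substrate · Measure – beta-arrestin recruitment to APJ as agonist activity, luminescent signal · Benchmarks – DMSO vs Apelin-13 10 nM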
CXCR6 antag conf: CXCR6 antagonism confirmation, single concentration; shares compounds with CXCR6 inh; 700 compounds, 65% hits; inhibition, % at 20 µM; CHO-K1 CXCR6 PathHunter beta-arrestin, luminescence;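 active means mean inhibition over four retests above 40%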;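 further: receptor stimulated with 10 nM CXCL16 agonist; beta-galactosidase fragment complementation upon beta-arrestin recruitment to receptor; plate controls were CXCL16 plus DMSO for no effect and DMSO without CXCL16 for full effect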
Active calls of the source: *; . = no result given.

SMILES	CXCR6 inh	EBI2 antag	CCR6 antagonist	B2AR ag	APJ antagonist	APJ ag	CXCR6 antag conf
Cc1cccc(CS(=O)(=O)c2ncc(Cl)c(C(=O)NCc3ccccc3)n2)c1	57*	30	48	0	16	-3	64*
CCN(c1ccccc1)S(=O)(=O)c1ccc(NC(=O)c2nc(S(C)(=O)=O)ncc2Cl)cc1	81*	9	96*	104*	20	9	68*
O=C(NC(=S)Nc1ccccc1O)c1cncc(Br)c1	47*	5	66*	-79	28	-6	48*
O=C(NCCc1ccccc1)c1n[nH]c(=O)c2ccccc12	-3	-3	1	3	24	-1	.
CCC(CC)C(=O)N(C)c1c(C)nc2c(OCc3ccc(C#N)cc3)cccn12	1	3	.	.	.	.	.
O=C(C=Cc1ccccn1)c1ccccc1O	57*	-10	74*	49*	.	.	60*
Fc1ccc(CNC(=S)Nc2ccccc2Cl)cc1	47*	-10	-7	-4	-4	-1	9
CC(=O)NCCNC(=O)C1(C)Cc2c(-c3cccc(C(F)(F)F)c3)ccnc2O1 (centres undefined)	-3	-16	.	.	.	.	.
CC1=CC(C)(C)N2C(=O)C(=Nc3ccc(O)cc3)c3cccc1c32	48*	-33	49	-1	10	-3	48*
CCC(C)[C@H](NC(=O)N1CCN(c2cccc(C(F)(F)F)c2)CC1)C(=O)OC (some centres undefined)	51*	-10	7	3	25	-1	10
CCN(CC)CC(C)(C)C(=O)/C=C/c1ccc(/C=C/C(=O)C(C)(C)CN(CC)CC)cc1	98*	78*	113*	46*	.	.	95*
COc1cc(/C=C(\C#N)c2nc3ccccc3o2)ccc1O	49*	7	55*	-566	32	-8	43*
CN(CC(=O)Nc1ncn[nH]1)S(=O)(=O)c1cc(Cl)ccc1Cl	-15	-11	7	-6	-2	0	.
COc1ccc(C(=O)N/N=C/c2cccc3cccnc23)cc1	52*	4	23	-1	12	-4	60*
COc1cc2c(cc1OC)CN(C(=O)CSc1nc(N)c(C#N)cc1C#N)CC2	46*	-3	-16	-2	6	-3	4
Cc1ccc2c(c1)C1CN(C)CCC1N2C(=S)NC(=O)c1ccc(Br)cc1 (centres undefined)	44*	7	56*	-2	33	-5	67*
CC(C)(C)OC(=O)N1CSC[C@H]1C(=O)NC[C@H](CC(=O)O)c1ccc(Cl)cc1	-6	0	13	4	-1	-2	.
COc1ccc(OC)c(/C=C/C(=O)N2CCN(S(=O)(=O)c3cc(C)ccc3C)CC2)c1	9	18	7	12	-9	1	.
CCNC(=O)C1CCCN(C(=O)c2ccc3c(c2)CCO3)CC1 (centres undefined)	10	-7	.	.	.	.	.
Cc1ccc(O)c(C(=O)CC(=O)c2ccc(Cl)cc2)c1	42*	-2	65*	15	.	.	45*
COc1ccc(S(N)(=O)=O)cc1C(=O)OCC(=O)N1CC(=O)Nc2ccccc21	1	-4	4	5	17	1	.
FC(F)(F)C1=NNC(c2ccc3ccccc3c2)=NN1	-1	4	.	.	.	.	.
COC(=O)[C@@]12C[C@@H](CC(=O)NCc3ccccc3)C(=O)N(Cc3ccccc3)C1=CCC(C)(C)C2	.	10	.	.	.	.	.
Cc1nc([N+](=O)[O-])c(Sc2nc3ccccc3n2C)n1Cc1ccccc1	1	-6	18	11	21	-3	.
O=C1C=CC2C3C(=O)N(c4ccccc4)C(=O)C3C1N2Cc1ccccc1 (centres undefined)	51*	21	59*	29	.	.	45*
Cc1noc(C)c1COc1ccccc1C(=O)N1CCN(S(=O)(=O)c2ccc(C(C)C)cc2)CC1	-2	-5	.	.	.	.	.
O=C(NCC1COc2ccccc2O1)c1ccc(Cl)c(S(=O)(=O)N2CCCC2)c1 (centres undefined)	-2	-1	13	-14	2	-4	.
COc1ccc(OC)c(NC(=O)C2(C)CCN2CCOc2ccccc2)c1 (centres undefined)	-4	12	.	.	.	.	.
O=[N+]([O-])c1ccc(-c2cnc(SCc3ccccc3Cl)[nH]2)cc1	-4	28	26	-4	2	-6	.

Source: PubChem BioAssay (several laboratories)
